Measured values collected from several papers.
Lines come from different studies, so protocols differ.
PIK3C2G: Phosphatidylinositol 3-kinase C2 domain-containing subunit gamma (PIK3C2G, Homo sapiens, UniProt O75747)
PKN1: Serine/threonine-protein kinase N1 (PKN1, Homo sapiens, UniProt Q16512)

Compound | target | observed | action | method | tested at | measurement | result
CCOC(=O)c1ccc(OC(=O)CCCCCNC(=N)N)cc1 | Matrix metalloproteinase-9 (MMP9, Homo sapiens, UniProt P14780, Q279R) | enzyme activity | inhibitor |  | 10 µM | inhibition | 13%
CN1CC[C@]2(C)c3cc(OC(=O)Nc4ccccc4)ccc3N(C)[C@H]12 | Muscarinic acetylcholine receptor M4 (CHRM4, Homo sapiens, UniProt P08173) | ligand displacement |  | radioligand | 10 µM | inhibition | 0%
Cc1nn(C)cc1-c1nc2c(N3CCN(Cc4ccc(Cl)cc4)CC3)c(Cl)cnc2[nH]1 | Cyclin-dependent kinase 18 (CDK18, Homo sapiens, UniProt Q07002) | binding |  | competition with immobilised ligand | 1 µM | remaining binding | 100%
Nc1ncc(-c2nc(N3CCOCC3)nc(N3CCOCC3)n2)c(C(F)F)n1 | PIK3C2G | binding |  | competition with immobilised ligand | 10 µM | remaining binding | 0.75%
COc1ccc2c(c[n+](C)c3c4cc5c(cc4ccc23)OCO5)c1OC | PKN1 | enzyme activity | inhibitor |  | 1 µM | activity vs control | 86%
CN(C)C(=O)COC(=O)Cc1ccc(OC(=O)c2ccc(NC(=N)N)cc2)cc1 | Cathepsin L2 (CTSV, Homo sapiens, UniProt O60911) | enzyme activity | inhibitor |  | 10 µM | inhibition | 1%
COc1ccc2c(c1)/C(=C/c1cnc[nH]1)C(=O)N2 | PKN1 | enzyme activity | inhibitor |  | 1 µM | activity vs control | 55%
CN1CCC(C(c2ccccc2)c2ccccc2)CC1 | Histamine H1 receptor (HRH1, Homo sapiens, UniProt P35367) | binding |  |  |  | koff | 0.133 s⁻¹
N#C/C(=C\c1ccc(O)c(O)c1)C(N)=S | PKN1 | enzyme activity | inhibitor |  | 1 µM | activity vs control | 69%
COc1ncccc1-c1cnn2ccc(N3CCN(C(=O)OC(C)C)CC3)nc12 | PIK3C2G | binding |  | competition with immobilised ligand | 1 µM | remaining binding | 94%
